Results reported in ChEMBL document CHEMBL4270599, “Synthesis of a 3'-C-ethynyl-β-d-ribofuranose purine nucleoside library: Discovery of C7-deazapurine analogs as potent antiproliferative nucleosides” (Eur J Med Chem, 2018).

Experiments:
CCRF-CEM [1] = assay: Growth inhibition of human CCRF-CEM cells assessed as cell growth at 10^-5 M incubated for 48 hrs by sulforhodamine B assay relative to control; assay type: functional; settings: read-out: Activity
HOP-62 = assay: Growth inhibition of human HOP62 cells assessed as cell growth at 10^-8 M incubated for 48 hrs by sulforhodamine B assay relative to control; assay type: functional; settings: HOP-62, 48 h, read-out: Activity
SK-MEL-28 = assay: Growth inhibition of human SK-MEL-28 cells assessed as cell growth at 10^-6 M incubated for 48 hrs by sulforhodamine B assay relative to control; assay type: functional; settings: SK-MEL-28, 48 h, read-out: Activity
HT-29 [2] = assay: Cytotoxicity against human HT-29 cells after 48 hrs by SRB assay; assay type: functional; settings: HT-29, 48 h; for CC50: read-out: LC50 (the source's name)
UO-31 [3] = assay: Growth inhibition of human UO31 cells assessed as cell growth at 10^-7 M incubated for 48 hrs by sulforhodamine B assay relative to control; assay type: functional; settings: UO-31, 48 h, read-out: Activity
IGROV-1 = assay: Growth inhibition of human IGROV1 cells assessed as cell growth at 10^-4 M incubated for 48 hrs by sulforhodamine B assay relative to control; assay type: functional; settings: IGROV-1, 48 h, read-out: Activity
RPMI-8226 = assay: Growth inhibition of human RPMI8226 cells assessed as cell growth at 10^-7 M incubated for 48 hrs by sulforhodamine B assay relative to control; assay type: functional; settings: RPMI-8226, 48 h, read-out: Activity
SW-620 [4] = assay: Growth inhibition of human SW620 cells assessed as cell growth at 10^-8 M incubated for 48 hrs by sulforhodamine B assay relative to control; assay type: functional; settings: SW-620, 48 h, read-out: Activity
SF-539 = assay: Cytotoxicity against human SF539 cells after 48 hrs by SRB assay; assay type: functional; settings: SF-539, 48 h
CCRF-CEM [5] = assay: Antiproliferative activity against human CEM cells after 72 hrs by Coulter counter method; assay type: functional, cell-based
Method in brief: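 Cell count assay in 96-well microtiter plates; (5–7.5) × 10⁴ tumor cells per well plus test compound. Cells proliferated at 37 °C in humidified CO₂-controlled atmosphere, 48 h for murine leukemia L1210, 72 h for human lymphocytic CEM and cervix carcinoma HeLa. Counted by Coulter counter; IC₅₀ is the concentration that inhibits proliferation by 50%.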

Malme-3M = assay: Cytotoxicity against human MALME-3M cells after 48 hrs by SRB assay; assay type: functional
MOLT-4 = assay: Growth inhibition of human MOLT4 cells assessed as cell growth at 10^-6 M incubated for 48 hrs by sulforhodamine B assay relative to control; assay type: functional; settings: MOLT-4, 48 h, read-out: Activity
RXF 393 = assay: Growth inhibition of human RXF393 cells assessed as cell growth at 10^-6 M incubated for 48 hrs by sulforhodamine B assay relative to control; assay type: functional; settings: RXF 393, 48 h, read-out: Activity
ACHN [6] = assay: Growth inhibition of human ACHN cells assessed as cell growth at 10^-8 M incubated for 48 hrs by sulforhodamine B assay relative to control; assay type: functional; settings: read-out: Activity
K562 = assay: Growth inhibition of human K562 cells assessed as cell growth at 10^-6 M incubated for 48 hrs by sulforhodamine B assay relative to control; assay type: functional; settings: K562, 48 h, read-out: Activity
MCF7 = assay: Growth inhibition of human MCF7 cells assessed as cell growth at 10^-7 M incubated for 48 hrs by sulforhodamine B assay relative to control; assay type: functional; settings: MCF7, 48 h, read-out: Activity
M14 = assay: Growth inhibition of human M14 cells assessed as cell growth at 10^-8 M incubated for 48 hrs by sulforhodamine B assay relative to control; assay type: functional; settings: M14, 48 h, read-out: Activity
HT-29 [7] = assay: Growth inhibition of human HT-29 cells assessed as cell growth at 10^-6 M incubated for 48 hrs by sulforhodamine B assay relative to control; assay type: functional; settings: HT-29, 48 h, read-out: Activity
UACC-257 = assay: Growth inhibition of human UACC257 cells assessed as cell growth at 10^-8 M incubated for 48 hrs by sulforhodamine B assay relative to control; assay type: functional; settings: UACC-257, 48 h, read-out: Activity
TK-10 = assay: Growth inhibition of human TK10 cells assessed as cell growth at 10^-7 M incubated for 48 hrs by sulforhodamine B assay relative to control; assay type: functional; settings: TK-10, 48 h, read-out: Activity
HCT-116 = assay: Cytotoxicity against human HCT116 cells after 48 hrs by SRB assay; assay type: functional; settings: HCT-116, 48 h
UO-31 [8] = assay: Growth inhibition of human UO31 cells assessed as cell growth at 10^-6 M incubated for 48 hrs by sulforhodamine B assay relative to control; assay type: functional; settings: UO-31, 48 h, read-out: Activity
SW-620 [9] = assay: Growth inhibition of human SW620 cells assessed as cell growth at 10^-4 M incubated for 48 hrs by sulforhodamine B assay relative to control; assay type: functional; settings: SW-620, 48 h, read-out: Activity
UACC-62 = assay: Cytotoxicity against human UACC62 cells after 48 hrs by SRB assay; assay type: functional; settings: UACC-62, 48 h
ACHN [10] = assay: Cytotoxicity against human ACHN cells after 48 hrs by SRB assay; assay type: functional
NCI-H522 = assay: Cytotoxicity against human NCI-H522 cells after 48 hrs by SRB assay; assay type: functional; settings: NCI-H522, 48 h
HCT-15 = assay: Growth inhibition of human HCT15 cells assessed as cell growth at 10^-8 M incubated for 48 hrs by sulforhodamine B assay relative to control; assay type: functional; settings: HCT-15, 48 h, read-out: Activity
HT-29 [11] = assay: Growth inhibition of human HT-29 cells assessed as cell growth at 10^-4 M incubated for 48 hrs by sulforhodamine B assay relative to control; assay type: functional; settings: HT-29, 48 h, read-out: Activity
ACHN [12] = assay: Growth inhibition of human ACHN cells assessed as cell growth at 10^-6 M incubated for 48 hrs by sulforhodamine B assay relative to control; assay type: functional; settings: read-out: Activity
HUVEC = assay: Antiproliferative activity against HUVEC cells after 4 days by Coulter counter method; assay type: cell-based; settings: Homo sapiens, 96 h
Method in brief: (§1)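 Primary HUVEC, primary HMVEC-d and the HMEC-1 line seeded at 20,000 cells/well in gelatin-coated plates in EC growth medium (EGM2). After overnight incubation, 5-fold compound dilutions added. Cells proliferated four days with compound, then trypsinized and counted by Coulter counter to derive IC₅₀.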

[13] = Antiproliferative activity against HMVEC-d cells after 4 days by Coulter counter method; assay type: cell-based; settings: Homo sapiens, 96 h; method in brief: as §1
[14] = read-out: LC50 (the source's name)
[15] = read-out: pLC50 (the source's name) (converted)

C#C[C@@]1(O)[C@@H](CO)O[C@@H](n2ccc3c(N)ncnc32)[C@@H]1O
growth at 10 µM (CCRF-CEM [1]): 14%
growth at 0.01 µM (HOP-62): 87%
growth at 1 µM (SK-MEL-28): 94%
CC50 (HT-29 [2]): > 100 µM
TGI (HT-29 [2]; read-out: TGI): 10 µM
GI50 (HT-29 [2]; read-out: pGI50 (converted)): 0.977 µM
TGI (HT-29 [2]; read-out: pTGI (converted)): 10 µM
growth at 0.1 µM (UO-31 [3]): 105%
growth at 100 µM (IGROV-1): -28%
growth at 0.1 µM (RPMI-8226): 98%
growth at 0.01 µM (SW-620 [4]): 72%
CC50 (SF-539; [14]): 11.6 µM
TGI (SF-539; read-out: TGI): 4.44 µM
GI50 (SF-539; read-out: pGI50 (converted)): 1.91 µM
CC50 (SF-539; [15]): 11.7 µM
TGI (SF-539; read-out: pTGI (converted)): 4.47 µM
IC50 (CCRF-CEM [5]): 0.71 µM
GI50 (Malme-3M; read-out: GI50): 1.68 µM
TGI (Malme-3M; read-out: TGI): 5.55 µM
GI50 (Malme-3M; read-out: pGI50 (converted)): 1.66 µM
CC50 (Malme-3M; [15]): 30.9 µM
TGI (Malme-3M; read-out: pTGI (converted)): 5.5 µM
growth at 1 µM (MOLT-4): 38%
growth at 1 µM (RXF 393): 88%
growth at 0.01 µM (ACHN [6]): 97%
growth at 1 µM (K562): 46%
growth at 0.1 µM (MCF7): 73%
growth at 0.01 µM (M14): 93%
growth at 1 µM (HT-29 [7]): 49%
growth at 0.01 µM (UACC-257): 100%
growth at 0.1 µM (TK-10): 110%
TGI (HCT-116; read-out: TGI): 10.8 µM
GI50 (HCT-116; read-out: pGI50 (converted)): 0.589 µM
CC50 (HCT-116; [15]): 85.1 µM
TGI (HCT-116; read-out: pTGI (converted)): 10.7 µM
growth at 1 µM (UO-31 [8]): 69%
growth at 100 µM (SW-620 [9]): -45%
TGI (UACC-62; read-out: TGI): 4.48 µM
GI50 (UACC-62; read-out: pGI50 (converted)): 1.78 µM
CC50 (UACC-62; [15]): 19.5 µM
TGI (UACC-62; read-out: pTGI (converted)): 4.47 µM
GI50 (ACHN [10]): 0.562 µM
CC50 (ACHN [10]; [14]): > 100 µM
TGI (ACHN [10]; read-out: TGI): 4.48 µM
TGI (ACHN [10]; read-out: pTGI (converted)): 4.47 µM
CC50 (NCI-H522; [14]): > 100 µM
TGI (NCI-H522; read-out: TGI): 3.82 µM
GI50 (NCI-H522; read-out: pGI50 (converted)): 0.372 µM
TGI (NCI-H522; read-out: pTGI (converted)): 3.8 µM
growth at 0.01 µM (HCT-15): 92%
growth at 100 µM (HT-29 [11]): -17%
growth at 1 µM (ACHN [12]): 33%

C#C[C@@]1(O)[C@@H](CO)O[C@@H](n2cc(Br)c3c(N)ncnc32)[C@@H]1O
growth at 10 µM (CCRF-CEM [1]): 3 to 5%
growth at 0.01 µM (HOP-62): 92 to 100%
growth at 1 µM (SK-MEL-28): 61 to 68%
GI50 (HT-29 [2]; read-out: GI50): 0.0258 to 0.0559 µM
CC50 (HT-29 [2]): > 100 µM
TGI (HT-29 [2]; read-out: TGI): > 100 µM
TGI (HT-29 [2]; read-out: pTGI (converted)): > 100 µM
growth at 0.1 µM (UO-31 [3]): 55 to 57%
growth at 100 µM (IGROV-1): -2%
growth at 0.1 µM (RPMI-8226): 41 to 83%
growth at 0.01 µM (SW-620 [4]): 81 to 89%
GI50 (SF-539; read-out: GI50): 0.238 to 0.372 µM
CC50 (SF-539; [14]): 22 to 30.9 µM
TGI (SF-539; read-out: TGI): 1.14 to 2.04 µM
IC50 (CCRF-CEM [5]): 0.03 µM
GI50 (Malme-3M; read-out: GI50): 0.627 to 0.799 µM
CC50 (Malme-3M; [14]): 81.9 to 82.6 µM
TGI (Malme-3M; read-out: TGI): 12.2 to 14.1 µM
growth at 0.01 µM (ACHN [6]): 97%
growth at 1 µM (K562): 7 to 10%
growth at 0.1 µM (MCF7): 12 to 25%
growth at 0.01 µM (M14): 92 to 94%
growth at 1 µM (HT-29 [7]): 5 to 8%
growth at 0.01 µM (UACC-257): 87 to 100%
growth at 0.1 µM (TK-10): 99 to 103%
GI50 (HCT-116; read-out: GI50): 0.0258 to 0.0292 µM
CC50 (HCT-116; [14]): > 100 µM
TGI (HCT-116; read-out: TGI): > 100 µM
TGI (HCT-116; read-out: pTGI (converted)): > 100 µM
IC50 (HUVEC): 0.018 µM
growth at 100 µM (SW-620 [9]): 4 to 6%
GI50 (UACC-62; read-out: GI50): 0.151 to 0.349 µM
CC50 (UACC-62; [14]): 60 to 74.9 µM
TGI (UACC-62; read-out: TGI): 11.8 to 12.9 µM
GI50 (ACHN [10]): 0.234 µM
CC50 (ACHN [10]; [15]): > 100 µM
IC50 [13]: 0.0019 µM
GI50 (NCI-H522; read-out: GI50): 0.0613 to 0.156 µM
TGI (NCI-H522; read-out: TGI): 0.332 to 0.593 µM
CC50 (NCI-H522; [15]): > 100 µM
growth at 0.01 µM (HCT-15): 80 to 84%
growth at 100 µM (HT-29 [11]): 1 to 2%
growth at 1 µM (ACHN [12]): 8%
